Series [1] addresses T1, 3-hydroxyacyl-CoA dehydrogenase type-2 (Mus musculus) (UniProt O08756).
T1 sequence (whole entry): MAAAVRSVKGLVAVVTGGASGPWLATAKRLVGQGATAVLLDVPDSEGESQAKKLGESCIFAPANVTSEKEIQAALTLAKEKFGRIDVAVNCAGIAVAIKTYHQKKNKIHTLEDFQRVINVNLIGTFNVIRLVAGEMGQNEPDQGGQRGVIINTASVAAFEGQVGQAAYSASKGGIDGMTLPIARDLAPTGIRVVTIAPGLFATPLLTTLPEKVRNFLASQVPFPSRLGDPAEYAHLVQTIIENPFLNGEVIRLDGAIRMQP
In words: Inhibition of recombinant mouse full-length 17beta-HSD10 (2 to 261 residues) assessed as reduction in transformation of [14C]-E2 to E1 at 100 uM after 48 hrs in presence of 1 mM NAD+ cofactor by liquid scintillation counting method.

Series [2] can be described thus: Octanol/water partition co-efficient, log P of the compound. The class given is physicochemical. An outline of the steps:
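Octanol/water partition coefficient calculated in silico, not measured.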

For series [3], the target named is T1, 3-hydroxyacyl-CoA dehydrogenase type-2 (Mus musculus). In words: Inhibition of recombinant mouse full-length 17beta-HSD10 (2 to 261 residues) assessed as reduction in transformation of [14C]-E2 to E1 at 300 uM after 48 hrs in presence of 1 mM NAD+ cofactor by liquid scintillation counting method relative to control. An outline of the steps:
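Single-concentration screen at 300 μM inhibitor. Purified 17β-HSD10 (400 ng/mL), 1 mM NAD⁺, 1 μM [¹⁴C]-E2/E2 (1:9), 48 h incubation. E2-to-E1 conversion was measured and inhibition expressed relative to uninhibited transformation. Results are mean ± SEM.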

Series [4] has the same target. In words: Inhibition of recombinant mouse full-length 17beta-HSD10 (2 to 261 residues) assessed as reduction in transformation of [3H]-ALLOP to 5alpha-DHP at 100 uM after 48 hrs in presence of 1 mM NAD+ cofactor by liquid scintillation counting method relative to control. Put shortly:
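Screen at 100 μM inhibitor, 48 h, with 400 ng/mL purified enzyme, 1 mM NAD⁺ and 1 μM [³H]-ALLOP/ALLOP (1:99). ALLOP-to-5α-DHP conversion was expressed as % inhibition versus the no-inhibitor transformation. Results are mean ± SEM.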

Series [5] has as its target T2, 3-hydroxyacyl-CoA dehydrogenase type-2 (Mus musculus, UniProt O08756).
T2 sequence (O08756 whole entry): T1 sequence (whole entry)
In words: Inhibition of recombinant mouse full-length 17beta-HSD10 (2 to 261 residues) assessed as reduction in transformation of [14C]-E2 to E1 after 48 hrs in presence of 1 mM NAD+ cofactor by liquid scintillation counting method. An outline of the steps: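 Purified 17β-HSD10 at 400 ng/mL with 1 mM NAD⁺ and substrate [¹⁴C]-E2/E2 (1:9) at 1 μM total, incubated 48 h. E2-to-E1 oxidation was followed with radiolabel. Percent inhibition over a dose range was used for dose-response curves and IC50 estimation. Results are mean ± SEM.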

For series [6], the target named is T2, 3-hydroxyacyl-CoA dehydrogenase type-2. In words: Inhibition of recombinant mouse full-length 17beta-HSD10 (2 to 261 residues) assessed as reduction in transformation of [3H]-ALLOP to 5alpha-DHP after 48 hrs in presence of 1 mM NAD+ cofactor by liquid scintillation counting method. Put shortly:
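Purified 17β-HSD10 (400 ng/mL), 1 mM NAD⁺, 1 μM [³H]-ALLOP/ALLOP (1:99), 48 h incubation. Oxidation to 5α-DHP was measured over a range of inhibitor concentrations to build inhibition curves and estimate IC50. Results are mean ± SEM.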

Series [7] is described as follows: Effect on mouse brain penetration assessed as [14C]-sucrose uptake administered via perfusion. The class given is ADME, tissue-based. The settings on record: in vivo.
A short description of series [8]: Blood-brain transfer coefficient in mouse administered via perfusion. The class given is ADME, tissue-based. As to conditions: in vivo, other.
The nature of series [9]: Solubility of the compound at 600 to 1000 uM. The class given is physicochemical.

Calls of active or inactive are those of the source. The rule behind the calls is not given here.

Regarding `C#C[C@]1(O)CC[C@H]2[C@@H]3CC[C@H]4C[C@@](O)(CN5CCN(Cc6cccc(OC)c6)CC5)CC[C@]4(C)[C@H]3CC[C@@]21C`, the inhibition (in general, the change of the read-out against control, counted positive when it falls) in series [1] is “inactive”. For the same compound, the log partition coefficient (logP) (commonly the decadic logarithm of the partition coefficient of the neutral form, usually between octanol and water) in [2] was 4.93. Also, the inhibition in [3] is 44.5%; in [4] it was 20%.
Regarding `C[C@]12CC[C@@H]3c4ccc(O)cc4CC[C@H]3[C@@H]1CC[C@@H]2O` [ESTRADIOL], the IC50 (commonly the concentration needed to halve the response being measured) in series [5] worked out at 155 µM; in [6], 770 µM.
On to `COc1cccc(CN2CCN(C[C@@]3(O)CC[C@@]4(C)[C@@H](CC[C@@H]5[C@@H]4CC[C@]4(C)C(=O)CC[C@@H]54)C3)CC2)c1`, for which the inhibition result in [1] is “inactive”. In series [2], this compound had a logP of 4.43. In addition, the results for the half-maximal inhibitory concentration (IC50) in [5] and in [6] were 710 µM and 985 µM, respectively. For the same compound, the results for the inhibition in [3] and in series [4] were 30% and 14.7%, respectively. Besides, the Activity result in series [7] is reported as “Non-Toxic”. This compound also gave a Kin in [8] of 13.8 to 32.7 µL/s/g.
As for `COc1cccc(CN2CCN(C[C@@]3(O)CC[C@@]4(C)[C@@H](CC[C@@H]5[C@@H]4CC[C@]4(C)[C@H](O)CC[C@@H]54)C3)CC2)c1`, in [1], the inhibition result is “inactive”. This compound gave a logP in series [2] of 4.67. The IC50 was 610 µM in series [5] and 235 µM in series [6]. Besides, the inhibition in series [3] worked out at 31.7%; in series [4], 41.7%.
As for `Cc1cc(C)cc(C(=O)N2CCN(C[C@@]3(O)CC[C@@]4(C)[C@@H](CC[C@@H]5[C@@H]4CC[C@]4(C)C(=O)CC[C@@H]54)C3)CC2)c1`, the inhibition entry in series [1] was “inactive”. In series [2], the logP amounted to 4.86. Moreover, the inhibition in series [4] worked out at 1.5%.
As to `C[C@]12CC[C@](O)(CN3CCN(C(=O)c4ccc(C(=O)c5ccccc5)cc4)CC3)C[C@@H]1CC[C@@H]1[C@@H]2CC[C@]2(C)C(=O)CC[C@@H]12`, the inhibition entry in series [1] is “inactive”. Moreover, the logP in series [2] worked out at 4.99. In addition, the inhibition worked out at 58.8% in series [3] and 8% in [4].
Taken in the same sequence, the figures for `C[C@]12CC[C@](O)(CN3CCN(C(=S)NCc4cccc(C(F)(F)F)c4)CC3)C[C@@H]1CC[C@@H]1[C@@H]2CC[C@]2(C)C(=O)CC[C@@H]12` were “inactive”, 3.85, 8.5% and 34.2%.
Taken in the same sequence, the figures for `COc1cc(CN2CCN(C[C@@]3(O)CC[C@@]4(C)[C@@H](CC[C@@H]5[C@@H]4CC[C@]4(C)C(=O)CC[C@@H]54)C3)CC2)ccc1C` were “inactive”, 4.72, 31% and 12.5%.
With `COc1cccc(CN2CCN(C[C@@]3(O)CC[C@@]4(C)[C@@H](CC[C@@H]5[C@@H]4CC[C@@]4(C)[C@H]5CCC4(F)F)C3)CC2)c1`, the inhibition result in series [1] is “inactive”. This compound also showed a logP in series [2] of 5.57. Also, the inhibition was determined as 13.3% in series [3] and 38.6% in series [4]. Moreover, the solubility result in series [9] was “Insoluble”.
For the compound `C[C@]12CC[C@](O)(CN3CCN(C(=O)c4ccc(-c5ccccc5)cc4)CC3)C[C@@H]1CC[C@@H]1[C@@H]2CC[C@]2(C)C(=O)CC[C@@H]12`, the inhibition entry in [1] was “inactive”. In [2], this compound gave a lipophilicity (logP) of 5.3. The inhibition in [3] stood at 29.4%; in [4] it was 19.3%.
Taken in the same sequence, the figures for `CCN(C)S(=O)(=O)N1CCN(C[C@@]2(O)CC[C@@]3(C)[C@@H](CC[C@@H]4[C@@H]3CC[C@]3(C)C(=O)CC[C@@H]43)C2)CC1` were “inactive”, 2.97, 10.2% and 0%.
Regarding `CN1C(=O)CN=C(c2ccccc2)c2cc(Cl)ccc21` [DIAZEPAM], the Kin in [8] lay within 50 to 60 µL/s/g.
With `C[C@]12CC[C@](O)(CN3CCN(Cc4cnc5ccccc5c4)CC3)C[C@@H]1CC[C@@H]1[C@@H]2CC[C@]2(C)C(=O)CC[C@@H]12`, the inhibition entry in [1] is “inactive”. In addition, the logP in series [2] amounted to 4.58. The inhibition in [3] turned out to be 36.1%; in series [4], 15.2%.
In the case of `COc1cccc(CN2CCN(C[C@@]3(O)CC[C@@]4(C)[C@@H](CC[C@@H]5[C@@H]4CC[C@]4(C)[C@@H](O)CC[C@@H]54)C3)CC2)c1`, the inhibition result in series [1] was “inactive”. This compound had a logP in series [2] of 4.67. Moreover, the inhibition is 13.7% in series [3] and 0% in [4].
Taken in the same sequence, the figures for `CN(C)S(=O)(=O)c1ccc(NC(=S)N2CCN(C[C@@]3(O)CC[C@@]4(C)[C@@H](CC[C@@H]5[C@@H]4CC[C@]4(C)C(=O)CC[C@@H]54)C3)CC2)cc1` were “inactive”, 3.32, 0.3% and 13.3%.
For `COc1cccc(CN2CCN(C[C@@]3(O)CC[C@@]4(C)[C@@H](CC[C@@H]5[C@@H]4CC[C@]4(C)C(=O)C(C)(C)C[C@@H]54)C3)CC2)c1`, in that order: “inactive”, 5.57, 24.6% and 11.1%.
Consider `COc1cccc(CN2CCN(C[C@@]3(O)CC[C@@]4(C)[C@@H](CC[C@@H]5[C@@H]4CC[C@@]4(C)[C@H]5CC[C@]4(C)O)C3)CC2)c1`, for which the inhibition entry in series [1] is “inactive”. Further, in series [2], the logP is 5.06. Moreover, the inhibition came out at 22.6% in series [3] and 21.9% in [4].
For the compound `CC(=O)c1cccc(C(=O)N2CCN(C[C@@]3(O)CC[C@@]4(C)[C@@H](CC[C@@H]5[C@@H]4CC[C@]4(C)C(=O)CC[C@@H]54)C3)CC2)c1`, the inhibition entry in [1] is “inactive”. Further, the logP in [2] is 3.85. Also, the inhibition in series [4] is 5%.

The values are drawn from ChEMBL document CHEMBL4261611, “Identification of steroidal derivatives inhibiting the transformations of allopregnanolone and estradiol by 17β-hydroxysteroid dehydrogenase type 10” (Bioorg Med Chem Lett, 2018).
